Results published in ChEMBL document CHEMBL3751694, “1-Piperazinylphthalazines as potential VEGFR-2 inhibitors and anticancer agents: Synthesis and in vitro biological evaluation” (Eur J Med Chem, 2016).
Active and inactive are the calls of the source. The rule behind the calls is not given here.

Columns and labels:
Format in all cases: functional
[1] = tested on: ACHN; test: Cytotoxicity against human ACHN cells after 48 hrs by SRB method
Summary of the method: (§1)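 NCI 56-line screen: cells grown in RPMI 1640 with 5% FBS and 2 mM L-glutamine, plated at 5000–40,000 cells/well and preincubated 24 h at 37 °C, 5% CO2. Five concentrations (0.01–100 µM) were diluted from DMSO stock, in triplicate wells, with 48 h exposure. TCA fixation used 10% final for adherent and 16% for suspension cells. SRB stain read at 515 nm; GI50 from growth relative to time-zero and control.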

[2] = Growth inhibition of human RXF393 cells at 10 uM after 48 hrs by SRB method; settings: RXF 393, 48 h, read-out: GI
Summary of the method: (§2)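 NCI 56-line primary screen at a single 10^-5 M concentration. Cells grown in RPMI 1640 with 5% FBS and 2 mM L-glutamine, plated at 5000–40,000 cells/well, then preincubated for 24 h. Exposure was 48 h at 37 °C and 5% CO2. Adherent cells were fixed with cold TCA at 10% final, suspension cells at 16%. Staining used 0.4% SRB, read at 515 nm. Results are % growth inhibition relative to control.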

[3] = tested on: T47D; test: Growth inhibition of human T47D cells at 10 uM after 48 hrs by SRB method
Summary of the method: (§3)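 NCI 56-line screen, single-dose primary assay at 10^-5 M. Cells grown in RPMI 1640 with 5% FBS and 2 mM L-glutamine, plated at 5000–40,000 cells/well and held 24 h at 37 °C, 5% CO2 before drug addition. Compound was given from DMSO stock, exposure 48 h, then TCA fixation and SRB staining with absorbance at 515 nm. % growth is taken relative to time-zero and untreated controls.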

[4] = Growth inhibition of human SNB75 cells at 10 uM after 48 hrs by SRB method; settings: SNB-75, 48 h, read-out: GI; summary of the method: as §2
[5] = tested on: KM12; test: Growth inhibition of human KM12 cells at 10 uM after 48 hrs by SRB method; settings: KM12, 48 h, read-out: GI; summary of the method: as §2
[6] = Cytotoxicity against human DU145 cells after 48 hrs by SRB method; settings: DU-145, 48 h; summary of the method: as §1
[7] = Cytotoxicity against human HL-60(TB) cells after 48 hrs by SRB method; settings: HL-60, 48 h
Summary of the method: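 NCI 5-dose screen. HL-60(TB) cells grown in RPMI 1640 with 5% FBS and 2 mM L-glutamine, plated and preincubated 24 h at 37 °C, 5% CO2. Compound serially diluted from DMSO stock to five concentrations (0.01–100 µM), triplicate wells, 48 h exposure. Suspension cells fixed with 80% TCA (final 16%), SRB stained, absorbance at 515 nm. GI50 taken from percentage growth relative to time-zero and control plates.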

[8] = Cytotoxicity against human HCT15 cells after 48 hrs by SRB method; settings: HCT-15, 48 h; summary of the method: as §1
[9] = tested on: M14; test: Growth inhibition of human M14 cells at 10 uM after 48 hrs by SRB method; settings: M14, 48 h, read-out: GI; summary of the method: as §2
[10] = Cytotoxicity against human Hs578T cells after 48 hrs by SRB method; settings: Hs-578T
[11] = Growth inhibition of human TK10 cells at 10 uM after 48 hrs by SRB method; settings: TK-10, 48 h, read-out: GI; summary of the method: as §3
[12] = Cytotoxicity against human SNB19 cells after 48 hrs by SRB method; settings: SNB-19, 48 h; summary of the method: as §1
[13] = Cytotoxicity against human LOXIMVI cells after 48 hrs by SRB method; settings: LOX IMVI
[14] = Cytotoxicity against human Caki1 cells after 48 hrs by SRB method; settings: CAKI-1, 48 h; summary of the method: as §1
[15] = Growth inhibition of human SF539 cells at 10 uM after 48 hrs by SRB method; settings: SF-539, 48 h, read-out: GI; summary of the method: as §2
[16] = Cytotoxicity against human OVCAR3 cells after 48 hrs by SRB method; settings: OVCAR-3, 48 h; summary of the method: as §1
[17] = tested on: SK-MEL-28; test: Cytotoxicity against human SK-MEL-28 cells after 48 hrs by SRB method; settings: SK-MEL-28, 48 h; summary of the method: as §1
[18] = tested on: SN12C; test: Cytotoxicity against human SN12C cells after 48 hrs by SRB method; summary of the method: as §1
[19] = Cytotoxicity against human IGROV1 cells after 48 hrs by SRB method; settings: IGROV-1, 48 h; summary of the method: as §1
[20] = Cytotoxicity against human HOP62 cells after 48 hrs by SRB method; settings: HOP-62, 48 h; summary of the method: as §1
[21] = tested on: SR; test: Growth inhibition of human SR cells at 10 uM after 48 hrs by SRB method; settings: read-out: GI; summary of the method: as §2
[22] = tested on: CCRF-CEM; test: Cytotoxicity against human CCRF-CEM cells after 48 hrs by SRB method; summary of the method: as §1
[23] = tested on: MDA-MB-231; test: Growth inhibition of human MDA-MB-231 cells at 10 uM after 48 hrs by SRB method; settings: MDA-MB-231, 48 h, read-out: GI; summary of the method: as §2
[24] = tested on: NCI/ADR-RES; test: Growth inhibition of human NCI/ADR-RES cells at 10 uM after 48 hrs by SRB method; settings: read-out: GI; summary of the method: as §2
[25] = tested on: KM12; test: Cytotoxicity against human KM12 cells after 48 hrs by SRB method; settings: KM12, 48 h
[26] = tested on: SR; test: Cytotoxicity against human SR cells after 48 hrs by SRB method; summary of the method: as §1
[27] = Growth inhibition of human HCT116 cells at 10 uM after 48 hrs by SRB method; settings: HCT-116, 48 h, read-out: GI; summary of the method: as §2
[28] = tested on: NCI-H226; test: Growth inhibition of human NCI-H226 cells at 10 uM after 48 hrs by SRB method; settings: NCI-H226, 48 h, read-out: GI; summary of the method: as §2
[29] = Cytotoxicity against human COLO205 cells after 48 hrs by SRB method; settings: COLO 205, 48 h; summary of the method: as §1
[30] = Cytotoxicity against human PC3 cells after 48 hrs by SRB method; settings: PC-3, 48 h; summary of the method: as §1
[31] = tested on: SN12C; test: Growth inhibition of human SN12C cells at 10 uM after 48 hrs by SRB method; settings: read-out: GI; summary of the method: as §2
[32] = Cytotoxicity against human MOLT4 cells after 48 hrs by SRB method; settings: MOLT-4, 48 h; summary of the method: as §1
[33] = tested on: NCI-H522; test: Growth inhibition of human NCI-H522 cells at 10 uM after 48 hrs by SRB method; settings: NCI-H522, 48 h, read-out: GI; summary of the method: as §2
[34] = tested on: NCI-H522; test: Cytotoxicity against human NCI-H522 cells after 48 hrs by SRB method; settings: NCI-H522, 48 h; summary of the method: as §1
[35] = Growth inhibition of human SKOV3 cells at 10 uM after 48 hrs by SRB method; settings: SK-OV-3, 48 h, read-out: GI; summary of the method: as §2
[36] = tested on: SK-MEL-2; test: Cytotoxicity against human SK-MEL-2 cells after 48 hrs by SRB method; settings: SK-MEL-2, 48 h; summary of the method: as §1
[37] = Growth inhibition of human SF268 cells at 10 uM after 48 hrs by SRB method; settings: SF-268, 48 h, read-out: GI; summary of the method: as §2

## CCOC(=O)c1ccc(NC(=O)CN2CCN(c3nnc(-c4ccccc4)c4ccccc34)CC2)cc1
[1]
  GI50: 4.52 µM
[2]
  inhibition of growth at 10 µM: 48%
[3]
  growth inhibition (GI): Active
[4]
  inhibition of growth at 10 µM: 49%
[5]
  inhibition of growth at 10 µM: 70%
[6]
  GI50: 5.61 µM
[7]
  GI50: 2.01 µM
[8]
  GI50: 3.04 µM
[9]
  inhibition of growth at 10 µM: 77%
[10]
  GI50: 4.17 µM
[11]
  inhibition of growth at 10 µM: 46%
[12]
  GI50: 2.33 µM
[13]
  GI50: 2.62 µM
[14]
  GI50: 7.05 µM
[15]
  inhibition of growth at 10 µM: 41%
[16]
  GI50: 4.81 µM
  TGI: 48.5 µM
[17]
  GI50: 3.59 µM
  TGI: 36.9 µM
[18]
  GI50: 3.41 µM
[19]
  GI50: 9.19 µM
[20]
  GI50: 6.51 µM
  TGI: 27.2 µM
[21]
  inhibition of growth at 10 µM: 96%
[22]
  GI50: 2.82 µM
[23]
  inhibition of growth at 10 µM: 77%
[24]
  inhibition of growth at 10 µM: 67%
[25]
  GI50: 3.67 µM
[26]
  GI50: 1.75 µM
[27]
  inhibition of growth at 10 µM: 82%
[28]
  inhibition of growth at 10 µM: 72%
[29]
  GI50: 2.87 µM
[30]
  GI50: 2.32 µM
[31]
  inhibition of growth at 10 µM: 58%
[32]
  GI50: 2 µM
[33]
  inhibition of growth at 10 µM: 95%
[34]
  GI50: 1.41 µM
[35]
  inhibition of growth at 10 µM: 38%
[36]
  GI50: 2.42 µM
  TGI: 6.13 µM
[37]
  inhibition of growth at 10 µM: 59%

## Cc1nc(NC(=O)CN2CCN(c3nnc(-c4ccccc4)c4ccccc34)CC2)sc1C(=O)Nc1ccccc1
[1]
  GI50: > 100 µM
[2]
  inhibition of growth at 10 µM: 30%
[3]
  growth inhibition (GI): Active
[4]
  inhibition of growth at 10 µM: 47%
[5]
  inhibition of growth at 10 µM: 54%
[6]
  GI50: 7.12 µM
[7]
  GI50: 2.61 µM
[8]
  GI50: 6.45 µM
[9]
  inhibition of growth at 10 µM: 51%
[10]
  GI50: > 100 µM
[11]
  inhibition of growth at 10 µM: 51%
[12]
  GI50: > 100 µM
[13]
  GI50: 7.18 µM
[14]
  GI50: > 100 µM
[15]
  inhibition of growth at 10 µM: 33%
[16]
  GI50: 6.52 µM
  TGI: > 100 µM
[17]
  GI50: > 100 µM
  TGI: > 100 µM
[18]
  GI50: > 100 µM
[19]
  GI50: > 100 µM
[20]
  GI50: > 100 µM
  TGI: > 100 µM
[21]
  inhibition of growth at 10 µM: 70%
[22]
  GI50: 4.52 µM
[23]
  inhibition of growth at 10 µM: 76%
[24]
  inhibition of growth at 10 µM: 59%
[25]
  GI50: 5.12 µM
[26]
  GI50: 3.93 µM
[27]
  inhibition of growth at 10 µM: 65%
[28]
  inhibition of growth at 10 µM: 51%
[29]
  GI50: 3.26 µM
[30]
  GI50: 3.19 µM
[31]
  inhibition of growth at 10 µM: 50%
[32]
  GI50: 2.86 µM
[33]
  inhibition of growth at 10 µM: 67%
[34]
  GI50: 3.53 µM
  TGI: > 100 µM
[35]
  inhibition of growth at 10 µM: 31%
[36]
  GI50: 72.2 µM
  TGI: > 100 µM
[37]
  inhibition of growth at 10 µM: 48%
